Measured values published in ChEMBL document CHEMBL1122637, “Synthesis and antiallergy activity of 10-oxo-10H-pyrido[1,2-a]thieno[3,2-d]pyrimidines and 10-oxo-10H-pyrido[1,2-a]thieno[3,4-d]pyrimidines” (1984).
Activity calls are given as the source filed them. The rule behind the calls is not given here.

How the values were obtained:
Rattus norvegicus [1] = assay: Antiallergic activity in the rat passive cutaneous anaphylaxis (PCA) model after intraperitoneal administration at a dose 5 mg/kg; format: functional; conditions: ip
In short: (§1)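 Rats passively sensitized by intradermal injection of antiserum dilutions at several back sites, 48 h before iv challenge with 1 mg ovalbumin in 1 mL saline with 0.25% Evans blue. Drug given ip as a suspension in 1% gum tragacanth/saline 10-15 min before challenge. Wheal diameter read 30 min later. Five rats per group. % inhibition taken against control minus extrapolated base value at the highest antiserum concentration. Student's t test.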

Rattus norvegicus [2] = assay: Compound was tested for antiallergic activity in the rat passive cutaneous anaphylaxis (PCA) model after intraperitoneal administration at a dose 10 mg/kg; format: functional; conditions: ip; in short: as §1
Rattus norvegicus [3] = assay: Compound was tested for antiallergic activity in the rat passive cutaneous anaphylaxis (PCA) model after intraperitoneal administration at a dose 5 mg/kg; I denotes Inactive at 30 mg/kg; format: functional, organism-based; conditions: in the assay text read “Inactive at 5 mg/kg” for “Inactive at 30 mg/kg”; in short: as §1

Cc1cc2nc3ccc(C(=O)O)cn3c(=O)c2s1
inhibition in vivo at 5 mg/kg (Rattus norvegicus [1]): 61%

Cc1cc2c(=O)n3cc(C(=O)Nc4nn[nH]n4)ccc3nc2s1
inhibition in vivo at 5 mg/kg (Rattus norvegicus [1]): 25%

O=C(O)c1cc(=O)c2c(OCC(O)COc3cccc4oc(C(=O)O)cc(=O)c34)cccc2o1 [CROMOLYN SODIUM]
inhibition in vivo at 10 mg/kg (Rattus norvegicus [2]): 89%

O=c1c2sccc2nc2ccc(-c3nnn[nH]3)cn12
inhibition in vivo at 5 mg/kg (Rattus norvegicus [1]): 70%

Cc1cc2c(=O)n3cc(-c4nnn[nH]4)ccc3nc2s1
inhibition in vivo at 5 mg/kg (Rattus norvegicus [1]): 100%

O=C(O)c1ccc2nc3ccsc3c(=O)n2c1
inhibition in vivo at 5 mg/kg (Rattus norvegicus [1]): 28%

O=C(Nc1nn[nH]n1)c1ccc2nc3c(c(=O)n2c1)CSC3
inhibition in vivo at 5 mg/kg (Rattus norvegicus [1]): 33%

Cc1cc2nc3ccc(-c4nnn[nH]4)cn3c(=O)c2s1
inhibition in vivo at 5 mg/kg (Rattus norvegicus [1]): 51%

Cc1sc(C)c2c(=O)n3cc(-c4nnn[nH]4)ccc3nc12
inhibition in vivo at 5 mg/kg (Rattus norvegicus [1]): 47%

Cc1cc2c(=O)n3cc(C(=O)O)ccc3nc2s1
inhibition in vivo at 5 mg/kg (Rattus norvegicus [1]): 100%

O=c1c2c(nc3ccc(-c4nnn[nH]4)cn13)CCS2
inhibition (Rattus norvegicus [3]): inactive

O=C(Nc1nn[nH]n1)c1ccc2nc3cscc3c(=O)n2c1
inhibition in vivo at 5 mg/kg (Rattus norvegicus [1]): 49%

Cc1sc(C)c2c(=O)n3cc(C(=O)Nc4nn[nH]n4)ccc3nc12
inhibition in vivo at 5 mg/kg (Rattus norvegicus [1]): 50%

Cc1cc2nc3ccc(C(=O)Nc4nn[nH]n4)cn3c(=O)c2s1
inhibition in vivo at 5 mg/kg (Rattus norvegicus [1]): 21%

O=c1c2c(nc3ccc(-c4nnn[nH]4)cn13)CSC2
inhibition in vivo at 5 mg/kg (Rattus norvegicus [1]): 100%

O=C(Nc1nn[nH]n1)c1ccc2nc3ccsc3c(=O)n2c1
inhibition in vivo at 5 mg/kg (Rattus norvegicus [1]): 100%

O=C(O)c1ccc2nc3c(c(=O)n2c1)CSC3
inhibition (Rattus norvegicus [3]): inactive

O=c1c2cscc2nc2ccc(-c3nnn[nH]3)cn12
inhibition in vivo at 5 mg/kg (Rattus norvegicus [1]): 100%

O=C(O)c1ccc2nc3c(c(=O)n2c1)SCC3
inhibition in vivo at 5 mg/kg (Rattus norvegicus [1]): 46%

O=C(O)c1ccc2nc3cscc3c(=O)n2c1
inhibition in vivo at 5 mg/kg (Rattus norvegicus [1]): 41%

Cc1sc(C)c2c(=O)n3cc(C(=O)O)ccc3nc12
inhibition in vivo at 5 mg/kg (Rattus norvegicus [1]): 70%
